We go through 31 molecules from ChEMBL document CHEMBL1137377, “Evaluation of azasterols as anti-parasitics” (J Med Chem, 2006).

The test system of test [1] is Trypanosoma cruzi. The test can be described thus: Antitrypanosomal activity against Trypanosoma cruzi trypomastigotes in CD1 mouse macrophage. It is filed as functional. The following applies: read-out: ED50 (the source's name). In a few lines: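 Starch-induced CD1 peritoneal macrophages plated at 4 × 10^5/mL, infected after 24 h with T. cruzi Tulahuan LAC-Z trypomastigotes. 24 h later, drug exposure for 3 days. ED50 by curve fitting.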

The subject of test [2] is KB. Kind of test: Cytotoxicity against KB cell line. The class given is functional. The settings on record: Homo sapiens, read-out: TD50 (the source's name).
The subject of test [3] is Trypanosoma brucei rhodesiense. The test can be described thus: Antitrypanosomal activity against Trypanosoma brucei rhodesiense trypomastigotes. The class given is functional. The following applies: read-out: ED50 (the source's name). Summed up:
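Bloodstream-form STIB900 trypomastigotes grown in HMI-18 + 15% HIFCS at 37 °C, 5% CO2. Seeded at 2 × 10^5/mL onto drug dilutions (top 30 µg/mL) for 72 h. Alamar Blue read 5-6 h later by fluorescence (ex/em 530/585 nm). ED50 by curve fitting.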

Test [4] concerns Leishmania donovani. The test can be described thus: Antileishmanial activity against Leishmania donovani amastigotes in CD1 mouse macrophage. The settings on record: for EC50: read-out: ED50 (the source's name). The class given is functional, organism-based. Summed up: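 Peritoneal macrophages from starch-induced CD1 mice, kept 24 h in RPMI1640 + 10% HIFCS at 37 °C, 5% CO2. Infected with L. donovani MHOM/ET/67/L82 amastigotes from hamster spleen at 5 parasites:1 macrophage. After 24 h, drug exposure for 5 days, overlay replaced day 3. Top concentration 30 µg/mL, quadruplicate. Slides methanol-fixed, Giemsa-stained, counted microscopically. ED50 by curve fitting.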

Test [5] has as its system Plasmodium falciparum. The test can be described thus: Antimalarial activity against Plasmodium falciparum 3D7. It is filed as functional, organism-based. The settings on record: read-out: ED50 (the source's name). In a few lines:
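Synchronized ring-stage 3D7 culture at 1% parasitemia in RPMI 1640, 5% hematocrit, 37 °C, 5% CO2. Top final drug concentration 30 µg/mL. After 24 h, (3H)-hypoxanthine added (0.2 µCi/well), then 48 h further incubation. Plates freeze/thawed and harvested, and hypoxanthine uptake counted. ED50 by curve fitting.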

As to `C[C@H](C(=O)NCCCCCCCC(=O)O)[C@H]1CC[C@H]2C3CC=C4C[C@@H](O)CC[C@]4(C)[C@H]3CC[C@]12C` (stereo not given in full), the EC50 in test [1] is 6.5 µM; in test [3], 0.431 µM; in test [4] it was 25.8 µM; in test [5], above 62 µM. Further, in test [2], the CC50 worked out at 377 µM.

Regarding `CC(=O)O[C@H]1CC[C@@]2(C)C(=CCC3[C@@H]4CC[C@H]([C@H](C)CNCCCC(=O)O)[C@@]4(C)CC[C@@H]32)C1` (stereo not given in full), the EC50 is 12.6 µM in test [1], 54.6 µM in test [3], above 65 µM in test [4] and above 65 µM in test [5]. Further, the CC50 in test [2] came to 505 µM.

As to `C[C@H](C(=O)NCCC[C@H](N)C(=O)O)[C@H]1CC[C@H]2C3CC=C4C[C@@H](O)CC[C@]4(C)[C@H]3CC[C@]12C` (stereo not given in full), the EC50 in test [1] is above 65 µM; in test [3], 2.38 µM; in test [4] it was above 65 µM. The CC50 in test [2] amounted to 651 µM.

Regarding `C[C@H](C(=O)NCCC(=O)O)[C@H]1CC[C@H]2C3CC=C4C[C@@H](O)CC[C@]4(C)[C@H]3CC[C@]12C` (stereo not given in full), the EC50 in test [1], in test [3] and in test [5] was above 72 µM throughout. The CC50 in test [2] worked out at 615 µM.

With `C[C@H](C(=O)NCCCCC(=O)O)[C@H]1CC[C@H]2C3CC=C4C[C@@H](O)CC[C@]4(C)[C@H]3CC[C@]12C` (stereo not given in full), the EC50 in test [1] was 32.9 µM; in test [3] it was 7.85 µM; in test [4], above 67 µM; in test [5] it was above 67 µM. In addition, the CC50 in test [2] stood at 561 µM.

Take `CC(=O)O[C@H]1CC[C@@]2(C)C(=CCC3[C@@H]4CC[C@H]([C@H](C)CNCCC[C@H](NC(=O)OCc5ccccc5)C(=O)O)[C@@]4(C)CC[C@@H]32)C1` (stereo not given in full): the EC50 in test [1] was 18.5 µM; in test [3], 17.4 µM; in test [4], above 48 µM.

For the molecule `C[C@H](C(=O)NCCC[C@H](NC(=O)OCc1ccccc1)C(=O)O)[C@H]1CC[C@H]2C3CC=C4C[C@@H](O)CC[C@]4(C)[C@H]3CC[C@]12C` (stereo not given in full), the EC50 is above 50 µM in test [1], 1.33 µM in test [3] and above 50 µM in test [4]. For the same molecule, in test [2], the CC50 stood at 32 µM.

For the molecule `CC(=O)O[C@H]1CC[C@@]2(C)C(=CCC3[C@@H]4CC[C@H]([C@H](C)CNCC[C@H](NC(=O)OC(C)(C)C)C(=O)O)[C@@]4(C)CC[C@@H]32)C1` (stereo not given in full), the EC50 in test [1] was 13.2 µM; in test [3], above 52 µM; in test [4], above 53 µM.

`C[C@H](C(=O)NCCCC[C@H](NC(=O)OCc1ccccc1)C(=O)O)[C@H]1CC[C@H]2C3CC=C4C[C@@H](O)CC[C@]4(C)[C@H]3CC[C@]12C` (stereo not given in full): the figures for the EC50 in test [1], in test [3] and in test [4] were above 49 µM, 1.8 µM and above 49 µM, respectively. The CC50 in test [2] was 276 µM.

Consider `C[C@H](CNC[C@H](NC(=O)OC(C)(C)C)C(=O)O)[C@H]1CC[C@H]2C3CC=C4C[C@@H](O)CC[C@]4(C)[C@H]3CC[C@]12C` (stereo not given in full), for which the EC50 is above 58 µM in test [1], above 58 µM in test [3] and 5.76 µM in test [5]. In test [2], the CC50 amounted to 86.1 µM.

Take `C[C@H](CNCCCCCC(=O)O)[C@H]1CC[C@H]2C3CC=C4C[C@@H](O)CC[C@]4(C)[C@H]3CC[C@]12C` (stereo not given in full): the EC50 is 56.3 µM in test [1], above 67 µM in test [3], 54.5 µM in test [4] and above 67 µM in test [5]. The CC50 in test [2] was above 673 µM.

Regarding `N=C(N)c1ccc(OCCCCCOc2ccc(C(=N)N)cc2)cc1` [PENTAMIDINE], the EC50 in test [3] worked out at 0.001 µM.

In the case of `CC(=O)O[C@H]1CC[C@@]2(C)C(=CCC3[C@@H]4CC[C@H]([C@H](C)CNC[C@H](NC(=O)OC(C)(C)C)C(=O)O)[C@@]4(C)CC[C@@H]32)C1` (stereo not given in full), the EC50 in test [1] is 4.64 µM; in test [3], above 54 µM; in test [4] it was above 54 µM.

In the case of `C[C@H](CNCCCCC(=O)O)[C@H]1CC[C@H]2C3CC=C4C[C@@H](O)CC[C@]4(C)[C@H]3CC[C@]12C` (stereo not given in full), the EC50 is 66.2 µM in test [1], 30.1 µM in test [3], above 70 µM in test [4] and above 70 µM in test [5]. Moreover, the CC50 in test [2] is above 695 µM.

With `COC(=O)[C@@H](N)CCCCNC(=O)[C@@H](C)[C@H]1CC[C@H]2C3CC=C4C[C@@H](O)CC[C@]4(C)[C@H]3CC[C@]12C` (stereo not given in full), the EC50 in test [1] amounted to 11.2 µM; in test [3] it was 0.55 µM; in test [4], 25 µM. In test [2], the CC50 was determined as 42 µM.

In the case of `CC(=O)O[C@H]1CC[C@@]2(C)C(=CCC3[C@@H]4CC[C@H]([C@H](C)C(=O)NC[C@H](NC(=O)OC(C)(C)C)C(=O)O)[C@@]4(C)CC[C@@H]32)C1` (stereo not given in full), the EC50 in test [1] was 8.7 µM; in test [3], 2.68 µM; in test [4], above 52 µM.

In the case of `C[C@H](C(=O)NCCCCCCC(=O)O)[C@H]1CC[C@H]2C3CC=C4C[C@@H](O)CC[C@]4(C)[C@H]3CC[C@]12C` (stereo not given in full), the EC50 in test [1] is 34.5 µM; in test [3], 2.32 µM; in test [4], above 63 µM; in test [5], above 63 µM. Besides, in test [2], the CC50 worked out at 252 µM.

As for `C[C@H](C(=O)NCC[C@H](NC(=O)OC(C)(C)C)C(=O)O)[C@H]1CC[C@H]2C3CC=C4C[C@@H](O)CC[C@]4(C)[C@H]3CC[C@]12C` (stereo not given in full), the figures for the EC50 in test [1], in test [3] and in test [4] were 11.2 µM, above 55 µM and above 55 µM, respectively. In addition, the CC50 in test [2] was determined as 1270 µM.

With `C[C@H](CNCCCCCCCC(=O)O)[C@H]1CC[C@H]2C3CC=C4C[C@@H](O)CC[C@]4(C)[C@H]3CC[C@]12C` (stereo not given in full), the EC50 in test [1] was 38.4 µM; in test [3], 10.6 µM; in test [4], 26.4 µM; in test [5], above 63 µM. Moreover, in test [2], the CC50 was above 633 µM.

As to `COC(=O)CCCCNC[C@@H](C)[C@H]1CC[C@H]2C3CC=C4C[C@@H](OC(C)=O)CC[C@]4(C)[C@H]3CC[C@]12C` (stereo not given in full), the EC50 in test [1] was 11.7 µM; in test [3] it was 0.032 µM; in test [4], above 62 µM; in test [5] it was 8.65 µM. For the same molecule, in test [2], the CC50 was 26.1 µM.

As to `C[C@H](C(=O)NCCCCCC(=O)O)[C@H]1CC[C@H]2C3CC=C4C[C@@H](O)CC[C@]4(C)[C@H]3CC[C@]12C` (stereo not given in full), the EC50 in test [1] was 11.4 µM; in test [3] it was 10.4 µM; in test [4] it was above 65 µM; in test [5], above 65 µM. The CC50 in test [2] stood at 303 µM.

On to `CC(=O)O[C@H]1CC[C@@]2(C)C(=CCC3[C@@H]4CC[C@H]([C@H](C)C(=O)NCC[C@H](NC(=O)OC(C)(C)C)C(=O)O)[C@@]4(C)CC[C@@H]32)C1` (stereo not given in full), for which the figures for the EC50 in test [1], in test [3] and in test [4] were 26.8 µM, 17.5 µM and above 51 µM, respectively.

With `CC(=O)O[C@H]1CC[C@@]2(C)C(=CCC3[C@@H]4CC[C@H]([C@H](C)CNCCCCCCCC(=O)O)[C@@]4(C)CC[C@@H]32)C1` (stereo not given in full), the EC50 in test [1] is 21 µM; in test [3], 9.11 µM; in test [5], above 58 µM. In addition, the CC50 in test [2] worked out at 59 µM.

For the molecule `C[C@H](C(=O)NCC(=O)O)[C@H]1CC[C@H]2C3CC=C4C[C@@H](O)CC[C@]4(C)[C@H]3CC[C@]12C` (stereo not given in full), the EC50 in test [1], in test [3] and in test [5] was above 74 µM in each case. The CC50 in test [2] was above 743 µM.

Regarding `C[C@H](CNCC(=O)O)[C@H]1CC[C@H]2C3CC=C4C[C@@H](O)CC[C@]4(C)[C@H]3CC[C@]12C` (stereo not given in full), the EC50 in test [1], in test [3], in test [4] and in test [5] was above 77 µM each time. The CC50 in test [2] was above 770 µM.

In test [4], pentostam displayed an ED50 above 10 µM.

Turning to `C[C@H](C(=O)NC[C@H](NC(=O)OC(C)(C)C)C(=O)O)[C@H]1CC[C@H]2C3CC=C4C[C@@H](O)CC[C@]4(C)[C@H]3CC[C@]12C` (stereo not given in full), the EC50 is above 56 µM in test [1], 34.3 µM in test [3] and above 56 µM in test [4]. For the same molecule, in test [2], the CC50 is 109 µM.

Take `C[C@]12CC[C@H](O)C[C@@H]1CC[C@@H]1[C@@H]2CC[C@@]2(C)[C@H]1CC[C@@H]2[C@@](C)(O)C1CCCCN1` (stereo not given in full): the EC50 came to 7.4 µM in test [1], 3.3 µM in test [3] and 8.9 µM in test [4]. Besides, in test [2], the CC50 is 11.9 µM.

In the case of `COC(=O)CNC[C@@H](C)[C@H]1CC[C@H]2C3CC=C4C[C@@H](OC(C)=O)CC[C@]4(C)[C@H]3CC[C@]12C` (stereo not given in full), the EC50 is 5.61 µM in test [1], 7.85 µM in test [3] and above 67.3 µM in test [5]. The CC50 in test [2] is 94.5 µM.

With `CCN(CC)CCCC(C)Nc1ccnc2cc(Cl)ccc12` (stereo not given) [CHLOROQUINE], the EC50 in test [5] came out at 0.003 µM.

Consider `C[C@H](CNCCC[C@H](NC(=O)OCc1ccccc1)C(=O)O)[C@H]1CC[C@H]2C3CC=C4C[C@@H](O)CC[C@]4(C)[C@H]3CC[C@]12C` (stereo not given in full), for which the figures for the EC50 in test [1], in test [3] and in test [5] were above 52 µM, above 52 µM and 51 µM, respectively. For the same molecule, the CC50 in test [2] worked out at 417 µM.
